Assay results as given in ChEMBL document CHEMBL4619720, “Synthesis and biological evaluation of new antioxidant and antiproliferative chalcogenobiotin derivatives for bladder carcinoma treatment” (Bioorg Med Chem, 2020).
Active and inactive are the calls of the source. The calls are words filed in the database; no cut-off is given here.

What was measured:
5637 [1] = test: Antiproliferative activity against human 5637 cells assessed as inhibition of cell growth at 0.4 uM to 50 uM after 48 hrs by MTT assay; format: functional, cell-based
Procedure, shortened: (§1)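 Human bladder carcinoma 5637 cells, grown in DMEM with 10% FBS at 37 °C under 5% CO2, were seeded at 2 × 10^4 cells/well and cultured 24 h. Medium was then replaced with compound in DMEM/FBS, DMSO ≤0.5%, for 24 or 48 h. MTT was added for 3 h, formazan dissolved in DMSO, and OD read at 492 nm. Inhibition % = [1 − Abs treated/Abs control] × 100; three independent experiments.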

5637 [2] = test: Antiproliferative activity against human 5637 cells assessed as inhibition of cell growth at 0.4 uM to 50 uM after 24 hrs by MTT assay; format: functional, cell-based; procedure, shortened: as §1
CHO-K1 [3] = test: Cytotoxicity against CHOK1 cells assessed as inhibition of cell growth at 0.4 uM to 50 uM after 24 hrs by MTT assay; format: cell-based, Cricetulus griseus; conditions: chinese hamster, cho-k1, 24 h
Procedure, shortened: (§2)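 CHO-K1 cells exposed to 0.4–50 µM for 24 and 48 h, then MTT reduction assay. Growth inhibition relative to control; IC50 by nonlinear regression; three independent experiments.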

CHO-K1 [4] = test: Cytotoxicity against CHOK1 cells assessed as inhibition of cell growth at 0.4 uM to 50 uM after 48 hrs by MTT assay; format: cell-based, Cricetulus griseus; conditions: chinese hamster, cho-k1, 48 h; procedure, shortened: as §2
[5] = Cytotoxicity against CHOK1 cells assessed as inhibition of cell growth at 12.5 uM after 24 hrs by MTT assay relative to control; format: cell-based, Cricetulus griseus; conditions: chinese hamster, CHO-K1 cells; procedure, shortened: as §2
[6] = Antioxidant activity assessed as inhibition of Fe(II)-induced lipid peroxidation at 200 uM after 30 mins by TBARS assay; format: functional
Procedure, shortened: (§3)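 Lipid peroxidation system: phosphatidylcholine 0.4 mg, FeSO4 55 µM, Tris-HCl pH 7.4 and compound (final 0–200 µM), 30 min at 37 °C. Then acetic acid buffer pH 3.4 plus 0.22% thiobarbituric acid, 1 h at 100 °C, n-butanol extraction of pink chromogen. IC50 from concentration curves; α-tocopherol and diphenyl diselenide as references; three independent experiments.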

[7] = Antioxidant activity assessed as inhibition of Fe(II)-induced lipid peroxidation after 30 mins by TBARS assay; format: functional; procedure, shortened: as §3
[8] = Antioxidant activity assessed as half life of DPPH radical scavenging activity at 500 uM for 180 mins measured every 30 mins relative to control; format: functional
Procedure, shortened: (§4)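 Test compounds mixed with 0.3 mM DPPH in ethanol; single-point screen at 1 mM, time course at final 500 µM. Absorbance at 518 nm read every 30 min over 180 min. Positive controls were BHT (final 500 µM) and diphenyl diselenide (final 2 mM); t1/2 is the time to scavenge 50% of DPPH. DMSO vehicle; three independent experiments.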

[9] = Cytotoxicity against human leukocytes assessed as reduction in cell viability at 1 mM after 3 hrs by Trypan blue exclusion assay; conditions: 1000 µM
[10] = Antioxidant activity assessed as half life of GPx-like activity to decompose hydrogen peroxide at 55 uM measured for 20 mins by spectrophotometer method
[11] = Antioxidant activity assessed as GPx-like activity to decompose hydrogen peroxide at 450 uM measured for 20 mins by spectrophotometer method; format: functional
Procedure, shortened: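 GPx-mimic assay with thiophenol replacing glutathione. Ethanol, thiophenol 2.5 mM and compound (final 0–450 µM; t1/2 also taken at 55 µM) or DMSO blank, started with H2O2 2.3 mM. […] followed at 305 nm for 20 min. Ebselen and diphenyl diselenide at 55 µM as references; three independent experiments.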

CHO-K1 [12] = test: Cytotoxicity against CHOK1 cells assessed as inhibition of cell growth after 48 hrs by MTT assay relative to control; format: cell-based; conditions: Cricetulus griseus, CHO-K1, 48 h; procedure, shortened: as §2
[13] = Toxicity in Swiss mouse assessed as effect on alkaline phosphatase activity at 100 umol/kg, sc administration and measured for 7 days; format: organism-based; conditions: in vivo, 168 h
Procedure, shortened: (§5)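 Adult male Swiss mice (25–30 g), n = 4 per group, given a single subcutaneous dose of 100 µmol/kg or DMSO 1 mL/kg. Monitored by closed-circuit TV for 168 h, with body weight, food and water intake recorded daily. Killed by decapitation at day 7; blood urea, creatinine, AST, ALT and alkaline phosphatase measured.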

CHO-K1 [14] = test: Cytotoxicity against CHOK1 cells assessed as inhibition of cell growth after 24 hrs by MTT assay relative to control; format: cell-based; conditions: Cricetulus griseus, CHO-K1, 24 h; procedure, shortened: as §2
[15] = Toxicity in Swiss mouse assessed as increase in aspartate aminotransferase level in plasma at 100 umol/kg, sc administration and measured for 7 days; format: organism-based; conditions: in vivo, 168 h; procedure, shortened: as §5
5637 [16] = test: Antiproliferative activity against human 5637 cells assessed as inhibition of cell growth at 0.4 uM to 50 uM by MTT assay; format: functional, cell-based; conditions: TDE = time-dependent effect
Procedure, shortened: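 5637 bladder carcinoma cells in DMEM/10% FBS at 37 °C, 5% CO2, log phase, seeded 2 × 10^4 per well for 24 h. Compound exposure 0.4–50 µM for 24 or 48 h, DMSO ≤0.5%. MTT (5 mg/mL in PBS) 3 h at 37 °C, formazan dissolved in DMSO, read at 492 nm. Inhibition % = [1 − Abs treated/Abs control] × 100; IC50 by nonlinear regression; three independent experiments.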

5637 [17] = test: cells; conditions: Homo sapiens, 5637, 24 h
[18] = Cytotoxicity against human leukocytes assessed as reduction in cell viability at 100 uM after 3 hrs by Trypan blue exclusion assay
Procedure, shortened: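 Leukocytes isolated from heparinized venous blood of healthy donors, 2 × 10^6/mL. Incubated 3 h in Hank's buffer with 10% human plasma containing DMSO (0.5%), compounds (100 µM) or t-butyl hydroperoxide (1 mM) as positive control. Three independent experiments.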

[19] = Toxicity in Swiss mouse assessed as effect on alanine aminotransferase level at 100 umol/kg, sc administration and measured for 7 days; format: organism-based; conditions: in vivo, 168 h; procedure, shortened: as §5
5637 [20] = test: Cell cycle arrest in human 5637 cells assessed as accumulation at S-phase at 12.5 uM after 24 hrs by propidium-iodide staining based flow cytometry; format: functional
Procedure, shortened: (§6)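 5637 cells treated 24 h at 12.5 µM alongside untreated controls. DNA content measured by propidium iodide staining and flow cytometry. Triplicate treatments; analysis by two-way ANOVA with t-tests, p < 0.05.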

5637 [21] = test: cells; conditions: Homo sapiens, 5637, 48 h
[22] = Toxicity in Swiss mouse assessed as survival rate at 100 umol/kg, sc administration and measured for 7 days; format: organism-based; conditions: in vivo, 168 h; procedure, shortened: as §5
[23] = Toxicity in Swiss mouse assessed as urea level in plasma at 100 umol/kg, sc administration and measured for 7 days; format: organism-based; conditions: in vivo, 168 h; procedure, shortened: as §5
[24] = Toxicity in Swiss mouse assessed as creatinine level in plasma at 100 umol/kg, sc administration and measured for 7 days; format: organism-based; conditions: in vivo, 168 h; procedure, shortened: as §5
[25] = Antioxidant activity assessed as DPPH radical scavenging activity at 1 mM for 180 mins measured every 30 mins relative to control; format: functional; procedure, shortened: as §4
5637 [26] = test: Cell cycle arrest in human 5637 cells assessed as accumulation at G2/M phase at 12.5 uM after 24 hrs by propidium-iodide staining based flow cytometry; format: functional; procedure, shortened: as §6

## O=C(O)CCCC[C@@H]1SC[C@@H]2NC(=O)N[C@@H]21 [BIOTIN]
5637 [1]
  inhibition: inactive
5637 [2]
  inhibition: inactive
CHO-K1 [3]
  Activity: Non-Toxic
CHO-K1 [4]
  Activity: Non-Toxic

## O=C1N[C@H]2[C@H](CS[C@H]2CCCCC(=O)OCCCC[Se]c2ccc(Cl)cc2)N1
5637 [1]
  inhibition: inactive
5637 [2]
  inhibition: inactive

## O=C1N[C@H]2[C@H](CS[C@H]2CCCCC(=O)OCCCC[Se]c2ccccc2)N1
5637 [1]
  inhibition: inactive
5637 [2]
  inhibition: inactive

## Cc1ccc([Se]CCCCOC(=O)CCCC[C@@H]2SC[C@@H]3NC(=O)N[C@@H]32)cc1
5637 [1]
  inhibition: inactive
5637 [2]
  inhibition: inactive

## CCCCCCC[Te]c1ccccc1
[5]
  inhibition at 24 h, 12.5 µM: 50%

## Cc1c(C)c2c(c(C)c1O)CC[C@@](C)(CCC[C@H](C)CCC[C@H](C)CCCC(C)C)O2 [ALPHA-TOCOPHEROL]
[6]
  inhibition: Active
[7]
  IC50: 60.3 µM

## Cc1cc(C(C)(C)C)c(O)c(C(C)(C)C)c1
[8]
  T1/2: 20.7 min

## CC(C)(C)OO [TERT-BUTYL HYDROPEROXIDE]
[9]
  Activity: Toxic

## O=c1c2ccccc2[se]n1-c1ccccc1
[10]
  T1/2: 56 min

## O=C1N[C@H]2[C@H](CS[C@H]2CCCCC(=O)OCCCC[Te]c2ccccc2)N1
[11]
  Activity: Active
CHO-K1 [12]
  IC50: 34.2 µM
[13]
  Activity: Non-Toxic
CHO-K1 [14]
  IC50: 70 µM
[15]
  Activity: Toxic
5637 [16]
  inhibition: Tde
5637 [17]
  IC50: 5.8 µM
[18]
  Activity: Non-Toxic
[19]
  Activity: Non-Toxic
[10]
  T1/2: 15.8 min
[6]
  inhibition: Active
[8]
  T1/2: 18 min
5637 [20]
  Activity: Active
5637 [21]
  IC50: 4.73 µM
[22]
  Activity: Non-Toxic
[23]
  Activity: Non-Toxic
[24]
  Activity: Non-Toxic
[25]
  Activity: 50%
[7]
  IC50: 5 µM

## c1ccc([Se][Se]c2ccccc2)cc1
[11]
  Activity: Active
[10]
  T1/2: 120 min
[6]
  inhibition: Active
[8]
  T1/2: > 180 min
[7]
  IC50: 248 µM

## O=C1N[C@H]2[C@H](CS[C@H]2CCCCC(=O)OCCCCC[Te]c2ccccc2)N1
[11]
  Activity: Active
5637 [16]
  inhibition: Tde
5637 [17]
  IC50: 7.63 µM
[18]
  Activity: Non-Toxic
5637 [26]
  Activity: Active
[10]
  T1/2: 38.9 min
[6]
  inhibition: Active
[8]
  T1/2: 23 min
5637 [21]
  IC50: 6.71 µM
[25]
  Activity: 50%
[7]
  IC50: 1.33 µM

## COc1ccc([Se]CCCCOC(=O)CCCC[C@@H]2SC[C@@H]3NC(=O)N[C@@H]32)cc1
5637 [1]
  inhibition: inactive
5637 [2]
  inhibition: inactive
